These results are taken from publication PMC13618202 (ACS chemical biology, 2026).

The target of test [1] is T1, UBA5 (Homo sapiens, UniProt Q9GZZ9).
T1 sequence (Q9GZZ9 37-346): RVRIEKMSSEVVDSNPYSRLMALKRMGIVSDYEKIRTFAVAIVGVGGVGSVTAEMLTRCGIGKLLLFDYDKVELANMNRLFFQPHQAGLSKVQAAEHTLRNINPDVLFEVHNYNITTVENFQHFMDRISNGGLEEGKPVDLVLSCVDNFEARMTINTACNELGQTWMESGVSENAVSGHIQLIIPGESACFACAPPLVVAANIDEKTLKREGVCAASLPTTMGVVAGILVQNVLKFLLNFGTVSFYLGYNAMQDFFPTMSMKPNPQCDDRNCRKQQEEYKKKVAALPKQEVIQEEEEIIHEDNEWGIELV
Description: Gel-based UBA5-UFM1 charging assay. In kind it is biochemical. Conditions: UBA5 12 μM; UFM1 25 μM; ATP 2 mM; 2 h. Put shortly: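 UBA5 (12 μM) incubated 1 h with test compound (0–100 μM) in 50 mM Bis-Tris pH 6.5, 100 mM NaCl, 10 mM MgCl2. UFM1 (25 μM) and ATP (2 mM) then added for 2 h at 30 °C; zero time points taken before ATP addition. Gel read-out of UBA5–UFM1 thioester, duplicate.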

In test [2] the target is T1, UBA5. Description: Fluorescence polarization. The class given is biochemical. Conditions: titration. Put shortly: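 UBA5 (1 μM) preincubated 1 h with test compound (0–25 μM), then UFM1 (2.5 μM) and ATP (20 μM) added for 30 min at RT. Transcreener detection reagent (anti-AMP antibody, Alexa Fluor 633 AMP tracer) added for 1.5 h. AMP read as fluorescence polarization. IC50 by curve fitting, triplicate.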
(In general: In fluorescence polarisation assays a small probe gives low polarisation when free and higher when bound to something large.)

Test [3] deals with coupling enzymes in the AMP-Glo kit. Description: UBA5-free AMP-Glo coupling enzyme assay. In kind it is biochemical. To be noted: 3 mM, no UBA5, ATP 5 μM with or without AMP 5 μM. Put shortly: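 Without UBA5: test compound (0–100 μM) incubated 30 min with AMP-Glo kit components and UFM1 (5 μM), then AMP added to a final 5 μM as direct substrate. Luminescence endpoint read at 37 °C with 2 min integration. Normalized to DMSO wells with AMP (100%) and without AMP (0%). Triplicate.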

Test [4] deals with T1, UBA5. Description: AMP-Glo UBA5 UFMylation assay. In kind it is biochemical. To be noted: read-out: IC50-UBA5-Glo; UBA5 0.8 μM; UFM1 5 μM; ATP 5 μM.
Test [5] has as its system UBA5. To be noted: read-out: IC50 (UBA5); cited from earlier work.
Test [6] concerns global cellular ubiquitination in HEK293T cells. Description: Global cellular ubiquitination. In kind it is cell-based, Human. To be noted: compounds 60 μM, TAK-243 125 or 250 nM, 5 h.

For `COc1ccc(CNC(=O)CCl)cc1OC` [DKM 2-93], at UBA5 [1], the “UBA5-UFM1 thioester formation (UFM1 activation)” value was “significantly reduced UFM1 activation”. In addition, the “inhibition of UBA5 reaction in FP assay” value on UBA5 [2] is “dose-dependently inhibited the reaction”. In test [3], the “interference with the AMP-Glo detection system” value is “does not significantly interfere”. Further, the IC50 (as a rule, the point on the concentration scale where inhibition reaches its midpoint) on UBA5 [4] was 547 µM; in the test on UBA5 [5] it was 430 µM.

`NS(=O)(=O)OC[C@H]1C[C@@H](Nc2ccnc3cc(-c4cccc(SC(F)(F)F)c4)nn23)[C@H](O)[C@@H]1O` [TAK-243]: in test [6], the global cellular ubiquitination result is recorded as “markedly reduced global cellular ubiquitination”.

Consider `Nc1ncnc2c1ncn2[C@@H]1O[C@H](COS(N)(=O)=O)[C@@H](O)[C@H]1O` [adenosine 5’-sulfamate (ADS), adenosine 5’-sulfamate], for which the IC50 in the test with UBA5 [5] is 13 µM.
